From ChEMBL document CHEMBL4190248, “Synthesis and evaluation of N-heteroaromatic ring-based analogs of piperlongumine as potent anticancer agents” (Eur J Med Chem, 2017) come the findings set out here.

One may read the IC50 as the concentration that inhibits the measured activity by half. The solubility is the concentration that dissolves in the medium under given conditions.

The structures appear in SMILES notation. ≈ marks a conversion by molar mass, not a printed value. Calls of active or inactive are those of the source. No cut-off for these calls is given here.

Data set [1] deals with HCT-116. Kind of data set: Antiproliferative activity against human HCT116 cells after 72 hrs by MTT assay. It is filed as functional, cell-based. The note with it: HCT-116, 72 h. (In general: Formazan colour is commonly taken as a measure of viable cells.)
The subject of another data set is A549. Kind of data set: Antiproliferative activity against human A549 cells at 10 uM after 72 hrs by MTT assay. The format is functional, cell-based.
The test system of data set [2] is HCT-116. Kind of data set: Antiproliferative activity against human HCT116 cells at 10 uM after 72 hrs by MTT assay. The format is functional, cell-based.
Data set [3] in a line: Aqueous solubility of the compound in pure water by HPLC analysis. The format is physicochemical. The gist of the method: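 Solubility was measured in pure water by HPLC on a C18 column using acetonitrile–water 60/40 (v/v) at 1.0 mL/min, with detection at 254 nm, in triplicate.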
The subject of another data set is K562. In words: Antiproliferative activity against human K562 cells at 10 uM after 72 hrs by MTT assay. It is filed as functional, cell-based.
Data set [4] relates to Mus musculus. Kind of data set: Toxicity in nude BALB/c mouse xenografted with human HCT116 cells assessed as effect on lung morphology at 5 mg/kg, ip administered daily for 21 days. As to conditions: in vivo, 504 h. It is filed as organism-based. In a few lines: (§1)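 HCT-116 xenografts (1×10^7 cells s.c.) were grown in male BALB/c nude mice, 3–5 weeks old, to about 75 mm³. Mice (n = 8 per group) then received 5 mg/kg i.p. daily for 21 days. Liver, kidney, lung and heart were examined for size and morphology against vehicle-treated controls.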
For orientation: Xenograft models place foreign cells or tissue in a host animal.

Data set [5] is described as follows: Cytotoxicity against human CCD-841 cells assessed as reduction in cell viability after 72 hrs by MTT assay. As to conditions: CCD-841, 72 h. The format is cell-based. In a few lines: (§2)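 Cells were cultured overnight in RPMI 1640 + 10% FBS, then treated in triplicate with vehicle or compound across the indicated concentrations for 72 h. MTT was added for the final 4 h, formazan was dissolved in DMSO, and absorbance was read at 570 nm. Inhibition rate = (1 − OD treated/OD control) × 100%, and the IC50 was derived from it.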

Data set [6] has as its system HCT-116. In words: Induction of intracellular ROS generation in human HCT116 cells at 10 uM after 3 hrs by DCFH-DA-dye based fluorescence microscopy. The format is functional, cell-based. The gist of the method:
(§3)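 Cells were treated in triplicate with 10 µM compound or with vehicle DMSO (0.1%, v/v) for 3 h. Intracellular ROS was detected with a fluorescent probe, the legend citing DCFH-DA and the methods citing dihydroethidium (300/610 nm). Signals were read on a fluorescence microplate reader and imaged by fluorescence microscopy.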

Data set [7] can be described thus: Induction of intracellular ROS generation in human CCD-841 cells at 10 uM after 3 hrs by DCFH-DA-dye based fluorescence microscopy. The format is cell-based. The gist of the method:
as §3

Data set [8] has as its system Mus musculus. Kind of data set: Toxicity in nude BALB/c mouse xenografted with human HCT116 cells assessed as effect on heart morphology at 5 mg/kg, ip administered daily for 21 days. The format is organism-based. As to conditions: in vivo, 504 h. In a few lines: as §1
For data set [9], the system named is Mus musculus. Kind of data set: Toxicity in nude BALB/c mouse xenografted with human HCT116 cells assessed as effect on liver morphology at 5 mg/kg, ip administered daily for 21 days. The format is organism-based. The note with it: in vivo, 504 h. The gist of the method: as §1
For the next data set, the system named is HCT-8. In words: Antiproliferative activity against human HCT8 cells after 72 hrs by MTT assay. The note with it: HCT-8, 72 h. The format is functional, cell-based. In a few lines:
as §2

The test system of data set [10] is Mus musculus. In words: Toxicity in nude BALB/c mouse xenografted with human HCT116 cells assessed as effect on kidney morphology at 5 mg/kg, ip administered daily for 21 days. It is filed as organism-based. The note with it: in vivo, 504 h. In a few lines: as §1
Data set [11] deals with Mus musculus. In words: Toxicity in nude BALB/c mouse xenografted with human HCT116 cells assessed as effect on liver size at 5 mg/kg, ip administered daily for 21 days. It is filed as organism-based. As to conditions: in vivo, 504 h. The gist of the method: as §1
Data set [12] deals with Mus musculus. In words: Toxicity in nude BALB/c mouse xenografted with human HCT116 cells assessed as effect on heart size at 5 mg/kg, ip administered daily for 21 days. It is filed as organism-based. The note with it: in vivo, 504 h. The gist of the method: as §1
Data set [13] concerns Mus musculus. In words: Toxicity in nude BALB/c mouse xenografted with human HCT116 cells assessed as reduction in body weight at 5 mg/kg, ip administered daily for 21 days. The format is organism-based. As to conditions: in vivo, 504 h. In a few lines:
(§4)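 Male BALB/c nude mice, 3–5 weeks old, received 1×10^7 HCT-116 cells subcutaneously. Once tumors reached about 75 mm³, mice were randomized to groups of 8 and given 5 mg/kg intraperitoneally once daily for 21 days. Body weight was followed over time. At sacrifice, tumors were weighed, and inhibition (%) = (Wcontrol − Wtreated)/Wcontrol × 100. Data are mean ± SD.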

Data set [14] has as its system HCT-116. Kind of data set: Antitumor activity against human HCT116 cells xenografted in BALB/c nude mouse assessed as reduction in tumor weight at 5 mg/kg, ip administered daily for 21 days. It is filed as functional. Details: scale not given: the % may be the effect or the level left. In a few lines:
as §4

Data set [15] concerns Mus musculus. Kind of data set: Toxicity in nude BALB/c mouse xenografted with human HCT116 cells assessed as effect on lung size at 5 mg/kg, ip administered daily for 21 days. It is filed as organism-based. The note with it: in vivo, 504 h. The gist of the method:
as §1

The subject of a further data set is HT-29. In words: Antiproliferative activity against human HT-29 cells after 72 hrs by MTT assay. It is filed as functional, cell-based. The note with it: HT-29, 72 h. The gist of the method:
as §2

A short description of data set [16]: Aqueous solubility of the compound in PBS buffer at pH 5 by HPLC analysis. The format is physicochemical.
The test system of data set [17] is Mus musculus. Kind of data set: Toxicity in nude BALB/c mouse xenografted with human HCT116 cells assessed as effect on kidney size at 5 mg/kg, ip administered daily for 21 days. The format is organism-based. As to conditions: in vivo, 504 h. In a few lines:
as §1

For `Cc1nccnc1/C=C/C(=O)N1CCC=CC1=O`, inhibition in the data set on HCT-116 [1] was half-maximal at 8.9 µM (IC50). Besides, the result in the data set on A549, in the data set with HCT-116 [2] and in the data set with K562 was Active. This molecule also yielded a solubility in [3] of 48.2 µg/mL (≈ 198 µM).
In the data set with HCT-116 [1], `O=C1C=CCCN1C(=O)/C=C/c1cnccn1` displayed an IC50 of 3.19 µM. For the same molecule, the outcome in the data set on A549, with HCT-116 [2] and in the data set with K562 was Active. Also, the solubility in data set [3] was 59.8 µg/mL (≈ 261 µM).
As for `O=C(/C=C/c1ccc2ccccc2n1)N1CCC=C(Cl)C1=O`, the Activity result (in the data set with Mus musculus [4]; in data set [7]; with Mus musculus [8]; in the data set on Mus musculus [9]; in the data set with Mus musculus [10]; in the data set with Mus musculus [11]) was “Non-Toxic” in each case. The Activity result is “Non-Toxic” with Mus musculus [12]; “Non-Toxic” in the data set on Mus musculus [13]; 52% in the data set with HCT-116 [14]; “Non-Toxic” with Mus musculus [15]; “Non-Toxic” in the data set on Mus musculus [17]. For the same molecule, the IC50 with HCT-116 [1] is 0.47 µM; in data set [5], 50.8 µM; in the data set with HCT-8 it was 1790 nM; in the data set with HT-29 it was 920 nM. Also, the result in the data set on HCT-116 [6] and with HCT-116 [2] was Active. In data set [16], this molecule returned a solubility of 1990 µg/mL (≈ 6370 µM).
Molecule `Cc1cnc(/C=C/C(=O)N2CCC=CC2=O)cn1` had an IC50 in the data set with HCT-116 [1] of 7.95 µM. Also, the outcome with A549, in the data set on HCT-116 [2] and in the data set on K562 was Active. For the same molecule, the concentration in solution in data set [3] (solubility) was 47.9 µg/mL (≈ 197 µM).
As to `O=C1C=CCCN1C(=O)/C=C/c1cnc2ccccc2c1`, in the data set on HCT-116 [1], the IC50 amounted to 8.17 µM. Besides, the result with A549, with HCT-116 [2] and with K562 was Active. The same molecule had a solubility in data set [3] of 1.95 µg/mL (≈ 7.01 µM).
On to `COc1cc(/C=C/C(=O)N2CCC=CC2=O)cc(OC)c1OC` [PIPLARTINE], for which the outcome in the data set with A549, with HCT-116 [2] and with K562 was Active. In addition, in the data set with HCT-116 [14], the Activity is 53%. This molecule came in with a solubility in [3] of 1.63 µg/mL (≈ 5.14 µM).
Turning to `O=C1C=CCCN1C(=O)/C=C/c1ccncc1`, the half-maximal inhibitory concentration (IC50) in the data set on HCT-116 [1] was 7.05 µM. For the same molecule, the outcome with A549, in the data set on HCT-116 [2] and in the data set with K562 was Active. The molecule further yielded a solubility in data set [3] of 46.2 µg/mL (≈ 202 µM).
For the molecule `O=C1C=CCCN1C(=O)/C=C/c1ccc2ccccc2n1`, the IC50 in the data set with HCT-116 [1] is 0.93 µM. In addition, the outcome with A549, in the data set on HCT-116 [2] and in the data set on K562 was Active. The molecule further came in with a solubility in [3] of 2.41 µg/mL (≈ 8.66 µM).
`O=C1C=CCCN1C(=O)/C=C/c1cccnc1` returned a solubility in data set [3] of 45.3 µg/mL (≈ 198 µM).
On the same count and under the same terms, under `O=C1C=CCCN1C(=O)/C=C/c1ccccn1` stands 40.4 µg/mL (≈ 177 µM).
